Assay results: ChEMBL document CHEMBL4190353, “Synthesis, structure-activity relationships and preliminary mechanism of action of novel water-soluble 4-quinolone-3-carboxamides as antiproliferative agents” (Eur J Med Chem, 2017)
Active and inactive are the calls of the source. No cut-off for these calls is given here.

Key:
MCF7 = assay: Cytotoxicity against human MCF7 cells assessed as reduction in cell viability incubated for 24 hrs by MTT assay; type: functional, cell-based; conditions: MCF7, 24 h
How it was run: (§1)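 Cells were kept in McCoy's 5A with 10% fetal bovine serum, streptomycin and 100 units·mL⁻¹ penicillin at 37 °C under 5% CO₂/95% air. Viability was read by MTT optical density. IC50 is the concentration that lowers optical density by 50% relative to untreated cells. Values are means with SD of at least three independent determinations.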

HCT-116 [1] = assay: Induction of apoptosis in human HCT116 cells assessed as increase in cleaved PARP level pre-treated with 7.5 mM GSH for 6 hrs followed by 4 to 8 uM compound addition and further incubated for 24 hrs by Western blot method; type: functional, cell-based
HCT-116 [2] = assay: Induction of apoptosis in Bax-/- human HCT116 cells assessed as early apoptotic cells level incubated for 48 hrs by Annexin V-FITC/PI staining based cytometry (reference value: 6.8%); type: functional
How it was run: (§2)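 Cells were plated at 5×10^5 per well and treated once 80% confluent. After trypsinisation and two washes in ice-cold PBS (pH 7.4), cells were stained with Annexin V-FITC and PI for 15 min at room temperature in the dark. Analysis was by flow cytometry. The legend gives vehicle or 4 µM for the p53-/- and Bax-/- lines.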

HCT-116 [3] = assay: Induction of apoptosis in Bax-/- human HCT116 cells assessed as viable cells level incubated for 48 hrs by Annexin V-FITC/PI staining based cytometry (reference value: 92.9%); type: functional; how it was run: as §2
HCT-116 [4] = assay: Induction of apoptosis in p53-/- human HCT116 cells assessed as late apoptotic cells level at 4 uM incubated for 48 hrs by Annexin V-FITC/PI staining based cytometry (reference value: 0.1%); type: functional
How it was run: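 HCT116 p53-/- cells (Vogelstein line) in McCoy's 5A with 10% FBS, 37 °C, 5% CO2. Seeded at 5×10^5 in 6-well plates, treated with vehicle or 4 μM at 80% confluence. After treatment, trypsinised, washed twice in ice-cold PBS pH 7.4, and stained in binding buffer with Annexin V-FITC and PI for 15 min at room temperature in the dark. Read by flow cytometry.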

HCT-116 [5] = assay: Inhibition of colony formation of human HCT116 cells pre-treated with 7.5 mM GSH for 2 hrs followed by 16 to 32 uM compound addition and further incubated for 24 hrs and measured after 10 days post dose in fresh medium by crystal violet staining based photography; type: functional, cell-based
How it was run: (§3)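 HCT116 seeded at about 300 per well in 12-well plates and grown 2 h. Pre-treated 2 h with H2O, 7.5 mM L-NAC or GSH, then exposed to compound for 24 h. Colonies grown 10 days in fresh medium, stained with crystal violet and counted. Triplicate wells.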

HCT-116 [6] = assay: Induction of apoptosis in Bax-/- human HCT116 cells assessed as late apoptotic cells level at 4 uM incubated for 48 hrs by Annexin V-FITC/PI staining based cytometry (reference value: 0.2%); type: functional; how it was run: as §2
HCT-116 [7] = assay: Inhibition of colony formation of human HCT116 cells pre-treated with 7.5 mM L-NAC for 2 hrs followed by 16 to 32 uM compound addition and further incubated for 24 hrs and measured after 10 days post dose in fresh medium by crystal violet staining based photography; type: functional, cell-based; how it was run: as §3
HCT-116 [8] = assay: Induction of apoptosis in Bax-/- human HCT116 cells assessed as viable cells level at 4 uM incubated for 48 hrs by Annexin V-FITC/PI staining based cytometry (reference value: 95.2%); type: functional; how it was run: as §2
HCT-116 [9] = assay: Induction of apoptosis in human HCT116 cells assessed as necrotic cells level at 2 uM incubated for 24 hrs by Annexin V-FITC/PI staining based cytometry (reference value: 1.6%); type: functional
HCT-116 [10] = assay: Cytotoxicity in human HCT116 cells assessed as reduction in cell viability pre-treated with 7.5 mM L-NAC followed by 16 to 32 uM compound addition and further incubated for 24 hrs by CCK8 assay; type: functional, cell-based
How it was run: (§4)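 HCT116 cells were pretreated with H2O, 7.5 mM L-NAC or 7.5 mM GSH, then exposed to 4, 16 or 32 µM for 24 h. Viability was read by CCK-8, with 1 h reagent incubation at 37 °C and absorbance at 450 nm. n=3.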

RKO [11] = assay: Inhibition of colony formation of human RKO cells incubated for 24 hrs by crystal violet staining based photography; type: functional, cell-based
How it was run: (§5)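 Cells (HCT116, RKO, HCT116 p53-/-, HCT116 Bax-/-) seeded at 300 per well in 12-well plates for 48 h, then treated 24 h. Drug medium replaced with fresh medium; about 10 days later colonies stained 15 min with crystal violet, photographed and counted. Run in triplicate.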

HCT-116 [12] = assay: Inhibition of colony formation of Bax-/- human HCT116 cells at 4 to 16 uM incubated for 24 hrs by crystal violet staining based photography; type: functional, cell-based; how it was run: as §5
HCT-116 [13] = assay: Induction of apoptosis in human HCT116 cells assessed as necrotic cells level at 4 uM incubated for 24 hrs by Annexin V-FITC/PI staining based cytometry (reference value: 1.6%); type: functional
HCT-116 [14] = assay: Induction of apoptosis in human HCT116 cells assessed as necrotic cells level incubated for 48 hrs by Annexin V-FITC/PI staining based cytometry (reference value: 0.2%); type: functional
HCT-116 [15] = assay: Induction of apoptosis in human HCT116 cells assessed as viable cells level pre-incubated with 20 uM pan-caspase inhibitor Z-VAD-FMK for 5 hrs followed by compound addition and further incubated for 48 hrs by Annexin V-FITC/PI staining based cytometry (reference value: 98.7%); type: functional
HeLa = assay: Cytotoxicity against human HeLa cells assessed as reduction in cell viability incubated for 24 hrs by MTT assay; type: functional, cell-based; how it was run: as §1
HCT-116 [16] = assay: Induction of apoptosis in human HCT116 cells assessed as increase in cleaved PARP level pre-incubated with 20 uM pan-caspase inhibitor Z-VAD-FMK for 5 hrs followed by compound addition and further incubated for 48 hrs by Western blot method; type: functional, cell-based
How it was run: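 Cells were pretreated for 5 h with DMSO or 20 µM Z-VAD-FMK before compound exposure. Lysates were made in SDS buffer and quantified by BCA. Proteins were run on 10% SDS-PAGE, transferred to PVDF, and probed with cleaved PARP (1:1000) and GAPDH (1:5000) loading control, with ECL detection.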

RKO [17] = assay: Cytotoxicity against human RKO cells assessed as reduction in cell viability incubated for 24 hrs by CCK8 assay; type: functional, cell-based
How it was run: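 Cells were seeded at 3×10^4 per well, grown 24 h, then exposed to increasing concentrations for 24 h. CCK-8 reagent was added for 1 h at 37 °C and absorbance was read at 450 nm. Cells were kept in McCoy's 5A with 10% FBS, and n=3.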

HCT-116 [18] = assay: Induction of apoptosis in Bax-/- human HCT116 cells assessed as necrotic cells level at 4 uM incubated for 48 hrs by Annexin V-FITC/PI staining based cytometry (reference value: 0.3%); type: functional; how it was run: as §2
HCT-116 [19] = assay: Induction of apoptosis in human HCT116 cells assessed as late apoptotic cells level at 4 uM incubated for 24 hrs by Annexin V-FITC/PI staining based cytometry (reference value: 0.5%); type: functional
HCT-116 [20] = assay: Cytotoxicity in human HCT116 cells assessed as reduction in cell viability pre-treated with 7.5 mM GSH followed by 16 to 32 uM compound addition and further incubated for 24 hrs by CCK8 assay; type: functional, cell-based; how it was run: as §4

Structure (SMILES): CCN(CC)CCCNC(=O)c1cn(CCCc2ccccc2)c2cc(Cl)ccc2c1=O.Cl
- IC50 (MCF7): 5.02 µM
- Activity (HCT-116 [1]): inactive
- Activity (HCT-116 [2]): 33%
- Activity (HCT-116 [3]): 65.1%
- Activity (HCT-116 [4]): 1.3%
- inhibition (HCT-116 [5]): inactive
- Activity (HCT-116 [6]): 0.8%
- inhibition (HCT-116 [7]): inactive
- Activity (HCT-116 [8]): 71.5%
- Activity (HCT-116 [9]): 1%
- Activity (HCT-116 [10]): inactive
- inhibition (RKO [11]): Dose-dependent effect
- inhibition (HCT-116 [12]): Active
- Activity (HCT-116 [13]): 4.3%
- Activity (HCT-116 [14]): 4.6%
- Activity (HCT-116 [15]): 80.4%
- IC50 (HeLa): 3.52 µM
- Activity (HCT-116 [16]): inactive
- IC50 (RKO [17]): 4.87 µM
- growth inhibition (GI) (RKO [17]): Dose-dependent effect
- Activity (HCT-116 [18]): 2.1%
- Activity (HCT-116 [19]): 4.8%
- Activity (HCT-116 [20]): inactive
